Laboratory results taken from ChEMBL document CHEMBL2331253, “Atropisomeric dihydroanthracenones as inhibitors of multiresistant Staphylococcus aureus” (J Med Chem, 2013).
≈ marks a conversion by molar mass, not a printed value. Calls of active or inactive are those of the source. The calls are words filed in the database; no cut-off is given here.

Experiments:
Bacillus subtilis [1] = assay: Induction of yorB promoter in Bacillus subtilis IS34 after 3 hrs at 0.01 to 100 ug/ml by luciferase reporter gene assay; format: functional
In short: (§1)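 Promoter–firefly luciferase fusions were built in B. subtilis IS34. Luminescence was read in a plate reader and expressed as percent of the untreated control. One representative experiment.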

Bacillus subtilis [2] = assay: Induction of recA promoter in Bacillus subtilis YB3001 using 4-methylumbelliferyl beta D-galactopyranoside as substrate incubated for 3 hrs prior to substrate addition measured after 1 hr by beta galactosidase reporter gene assay relative to control; format: functional
In short: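 recA–β-galactosidase reporter in B. subtilis YB3001. Twofold compound dilutions in lysogeny broth were inoculated with mid-exponential cells and incubated 3 h at 37 °C, then frozen at −20 °C overnight. Cells were lysed with lysozyme (30 min, 37 °C) and Triton X-100. MUG was added and incubated 1 h at 25 °C. Fluorescence read at ex 360/em 450 nm.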

Bacillus subtilis [3] = assay: Induction of yorB promoter in Bacillus subtilis IS34 after 3 hrs by luciferase reporter gene assay relative to control; format: functional; in short: as §1
Bacillus subtilis [4] = assay: Induction of bmrC promoter in Bacillus subtilis IS34 promoter at 64 ug/mL after 3 hrs by luciferase reporter gene assay; format: functional, organism-based; in short: as §1
Bacillus subtilis [5] = assay: Induction of helD promoter in Bacillus subtilis IS34 at 64 ug/mL after 3 hrs by luciferase reporter gene assay; format: functional, organism-based; in short: as §1
Bacillus subtilis [6] = assay: Induction of liaI promoter in Bacillus subtilis IS34 promoter at 64 ug/mL after 3 hrs by luciferase reporter gene assay; format: functional, organism-based; in short: as §1
Bacillus subtilis [7] = assay: Antibacterial activity against Bacillus subtilis subsp. subtilis str. 168 trpC2 assessed as growth inhibition measured at 5 mins interval over 20 hrs by spectrophotometric analysis relative to control; format: functional, organism-based
In short: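 B. subtilis 168 trpC2 was grown in lysogeny broth, shaken, at 37 °C. Dilution and inoculum were as for broth microdilution. OD600 was read every 5 min over 20 h in untreated versus treated cultures.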

Staphylococcus aureus [8] = assay: Antibacterial activity against Staphylococcus aureus subsp. aureus Mu50 assessed as growth inhibition measured at 5 mins interval over 20 hrs by spectrophotometric analysis relative to control; format: functional
In short: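 S. aureus Mu50 was grown in Mueller−Hinton broth at 37 °C with shaking between reads. Dilution and inoculum were as for broth microdilution, with compound at 0.031–64 μg/mL. OD600 was read at 5 min intervals over 20 h against an untreated control. Run in triplicate.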

Klebsiella pneumoniae = assay: Antibacterial activity against doxycycline, kanamycin-resistant Klebsiella pneumoniae ATCC 27799 assessed as growth inhibition by CLSI broth microdilution method; format: functional
In short: (§2)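 MICs determined by CLSI broth microdilution in Mueller–Hinton broth. Inoculum was prepared by direct colony suspension, at 5 × 10^5 CFU/mL.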

Escherichia coli [9] = assay: Antibacterial activity against ciprofloxacin-resistant Escherichia coli WT-3-1 MB2 assessed as growth inhibition by CLSI broth microdilution method; format: functional; in short: as §2
Escherichia coli [10] = assay: Antibacterial activity against Escherichia coli ATCC 25922 assessed as growth inhibition by CLSI broth microdilution method; format: functional
Bacillus subtilis [11] = assay: Antibacterial activity against Bacillus subtilis subsp. subtilis str. 168 trpC2 assessed as growth inhibition by CLSI broth microdilution method; format: functional
Enterococcus faecium = assay: Antibacterial activity against clarithromycin, erythromycin, telithromycin, vancomycin-resistant Enterococcus faecium 6011 assessed as growth inhibition by CLSI broth microdilution method; format: functional; in short: as §2
Enterococcus faecalis = assay: Antibacterial activity against clarithromycin, erythromycin, moxifloxacin, telithromycin, vancomycin-resistant Enterococcus faecalis UW 2689 assessed as growth inhibition by CLSI broth microdilution method; format: functional; in short: as §2
Streptococcus agalactiae = assay: Antibacterial activity against doxycycline-intermediate Streptococcus agalactiae 013761 assessed as growth inhibition by CLSI broth microdilution method; format: functional
Streptococcus pneumoniae = assay: Antibacterial activity against Streptococcus pneumoniae ATCC 49619 assessed as growth inhibition by CLSI broth microdilution method; format: functional
Staphylococcus aureus [12] = assay: Antibacterial activity against amoxicillin, chloramphenicol, ciprofloxacin, clindamycin, erythromycin, fosmidomycin, gentamycin, kanamycin, nitrofurantoin, telithromycin, methicillin-resistant Staphylococcus aureus 25697 assessed as concentration required for partial growth inhibition by CLSI broth microdilution method; format: functional
Staphylococcus aureus [13] = assay: Antibacterial activity against amoxicillin, chloramphenicol, ciprofloxacin, clindamycin, erythromycin, fosmidomycin, gentamycin, kanamycin, nitrofurantoin, telithromycin, methicillin-resistant Staphylococcus aureus 25697 assessed as growth inhibition by CLSI broth microdilution method; format: functional; in short: as §2
Staphylococcus aureus [14] = assay: Antibacterial activity against Staphylococcus aureus ATCC 29213 assessed as growth inhibition by CLSI broth microdilution method; format: functional; in short: as §2
BALB/3T3 [15] = assay: Cytotoxicity against mouse BALB/3T3 cells assessed as growth inhibition after 48 hrs by Alamar blue assay; format: cell-based; conditions: BALB/3T3, 48 h
In short: (§3)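 THP-1 cells were kept in RPMI-1640 with 10% FCS. BALB/3T3 cells were kept in DMEM with 10% FCS. Cells were plated at 10^4 per well without antibiotics and exposed to 0.016−32 μg/mL (final, 0.32% DMSO) for 48 h at 37 °C, 5% CO2. AlamarBlue was added for 24 h more. Fluorescence (ex 560/em 600 nm) was expressed relative to untreated cells.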

THP-1 [16] = assay: Cytotoxicity against human THP1 cells assessed as growth inhibition after 48 hrs by Alamar blue assay; format: cell-based; conditions: THP-1, 48 h; in short: as §3
Pseudomonas aeruginosa = assay: Antibacterial activity against ceftazidime, ciprofloxacin, cefepime, gentamycin, imipenem, meropenem, piperacillin/tazobactam-resistant Pseudomonas aeruginosa 63230 assessed as growth inhibition by CLSI broth microdilution method; format: functional; in short: as §2
Streptococcus pyogenes = assay: Antibacterial activity against doxycycline-intermediate Streptococcus pyogenes 014327 assessed as growth inhibition by CLSI broth microdilution method; format: functional
Staphylococcus aureus [17] = assay: (§4) Antibacterial activity against ceftazidime, clarithromycin, ciprofloxacin, clindamycin, doxycycline, erythromycin, methicillin, moxifloxacin, kanamycin, telithromycin, rifampicin, methicillin-resistant, vancomycin-intermediate Staphylococcus aureus subsp. aureus Mu50 assessed as growth inhibition by CLSI broth microdilution method; format: functional; in short: as §2
Bacillus subtilis [18] = assay: Antibacterial activity against Bacillus subtilis subsp. subtilis str. 168 trpC2 assessed as induction of SOS response-mediated DNA degradation at 0.125 ug/mL after 120 mins by DAPI staining-based fluorescence microscopic analysis; format: functional, organism-based
In short: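 B. subtilis 168 trpC2 was grown in lysogeny broth to OD600 0.1−0.3, then treated in plates at 37 °C with shaking. Aliquots were taken 30−180 min after addition and stained 60 s with DAPI (1 μg/mL stock). Cells were immobilized on 1% agarose slides and imaged by phase contrast and fluorescence. Performed twice.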

Bacillus subtilis [19] = assay: Induction of yorB promoter in Bacillus subtilis IS34 after 3 hrs at 0.001 to 10 ug/ml by luciferase reporter gene assay; format: functional; in short: as §1
Bacillus subtilis [20] = assay: Antibacterial activity against Bacillus subtilis subsp. subtilis str. 168 trpC2 assessed as concentration required for partial growth inhibition by CLSI broth microdilution method; format: functional
Staphylococcus aureus [21] = assay: as §4, with “assessed as concentration required for partial growth inhibition” for “assessed as growth inhibition”; format: functional
Staphylococcus aureus [22] = assay: Antibacterial activity against Staphylococcus aureus ATCC 29213 assessed as concentration required for partial growth inhibition by CLSI broth microdilution method; format: functional
THP-1 [23] = assay: Cytotoxicity against human THP1 cells assessed as growth inhibition up to 32 ug/mL after 48 hrs by Alamar blue assay; format: cell-based; conditions: thp-1, 48 h; in short: as §3
BALB/3T3 [24] = assay: Cytotoxicity against mouse BALB/3T3 cells assessed as growth inhibition up to 32 ug/mL after 48 hrs by Alamar blue assay; format: cell-based; conditions: balb/3t3, 48 h; in short: as §3

For Cc1cc(O)c2c(c1)C(=O)c1cc(O)c(-c3c(O)cc4c(O)c5c(cc4c3O)CC(C)(O)CC5=O)c(O)c1C2=O (single isomer, unassigned; atropisomer) [Talaromannin B], the “concentration giving maximal yorB promoter induction” value (Bacillus subtilis [1]) was 8 µg/mL, the Activity (Bacillus subtilis [2]) was “Active” and the Activity (Bacillus subtilis [3]) was “Active”. For the same compound, the Activity (Bacillus subtilis [4]) was “inactive”, the Activity (Bacillus subtilis [5]) was “inactive” and the Activity (Bacillus subtilis [6]) was “inactive”. The “growth inhibition (GI)” value (Bacillus subtilis [7]) was “Active”, the “growth inhibition (GI)” value (Staphylococcus aureus [8]) was “Dose-dependent effect” and the MIC (Klebsiella pneumoniae) was greater than 64 µg/mL. The MIC (Escherichia coli [9]) was greater than 64 µg/mL, the MIC (Escherichia coli [10]) was greater than 64 µg/mL and the MIC (Bacillus subtilis [11]) was greater than 64 µg/mL. For the same compound, the MIC (Enterococcus faecium) was greater than 64 µg/mL, the MIC (Enterococcus faecalis) was 64 µg/mL (≈ 118 µM) and the MIC (Streptococcus agalactiae) was 64 µg/mL (≈ 118 µM). It also gave an MIC (Streptococcus pneumoniae) of 32 µg/mL (≈ 59 µM), an MIC (Staphylococcus aureus [12]) of 8 µg/mL (≈ 14.7 µM) and an MIC (Staphylococcus aureus [13]) of 16 µg/mL (≈ 29.5 µM). The MIC (Staphylococcus aureus [14]) was 16 µg/mL (≈ 29.5 µM), the IC50 (BALB/3T3 [15]) was greater than 32 µg/mL and the IC50 (THP-1 [16]) was greater than 32 µg/mL. The MIC (Pseudomonas aeruginosa) was greater than 64 µg/mL, the MIC (Streptococcus pyogenes) was 32 µg/mL (≈ 59 µM) and the MIC (Staphylococcus aureus [17]) was 8 µg/mL (≈ 14.7 µM).

In the case of O=C(O)c1cn(C2CC2)c2cc(N3CCNCC3)c(F)cc2c1=O [CIPROFLOXACIN], the Activity (Bacillus subtilis [18]) was “Active”, the “fold change (FC)” value (Bacillus subtilis [19]) was 20 and the Activity (Bacillus subtilis [2]) was “Active”.

For Cc1cc(O)c2c(c1)C(=O)c1cc(O)cc(O)c1C2=O [EMODIN], the Activity (Bacillus subtilis [1]) was “inactive”, the Activity (Bacillus subtilis [2]) was “inactive” and the Activity (Bacillus subtilis [4]) was “inactive”. For the same compound, the Activity (Bacillus subtilis [5]) was “inactive”, the Activity (Bacillus subtilis [6]) was “inactive” and the MIC (Bacillus subtilis [20]) was 8 µg/mL (≈ 29.6 µM). For the same compound, the MIC (Klebsiella pneumoniae) was greater than 64 µg/mL, the MIC (Escherichia coli [9]) was greater than 64 µg/mL and the MIC (Escherichia coli [10]) was greater than 64 µg/mL. It also gave an MIC (Bacillus subtilis [11]) of 16 µg/mL (≈ 59.2 µM), an MIC (Enterococcus faecium) greater than 64 µg/mL and an MIC (Enterococcus faecalis) of 16 µg/mL (≈ 59.2 µM). The MIC (Streptococcus agalactiae) was greater than 64 µg/mL, the MIC (Streptococcus pneumoniae) was 1 µg/mL (≈ 3.7 µM) and the MIC (Staphylococcus aureus [13]) was 2 µg/mL (≈ 7.4 µM). The MIC (Staphylococcus aureus [21]) was 2 µg/mL (≈ 7.4 µM), the MIC (Staphylococcus aureus [22]) was 2 µg/mL (≈ 7.4 µM) and the MIC (Staphylococcus aureus [14]) was 4 µg/mL (≈ 14.8 µM). For the same compound, the IC50 (BALB/3T3 [15]) was 32 µg/mL (≈ 118 µM), the IC50 (THP-1 [16]) was 32 µg/mL (≈ 118 µM) and the MIC (Pseudomonas aeruginosa) was greater than 64 µg/mL. For the same compound, the MIC (Streptococcus pyogenes) was greater than 64 µg/mL and the MIC (Staphylococcus aureus [17]) was 4 µg/mL (≈ 14.8 µM).

In the case of Cc1cc(O)c2c(c1)C(=O)c1c(c(O)cc(O)c1-c1c(O)cc(O)c3c1C(=O)c1cc(C)cc(O)c1C3=O)C2=O [SKYRIN], the Activity (Bacillus subtilis [1]) was “inactive”, the Activity (Bacillus subtilis [2]) was “inactive” and the Activity (Bacillus subtilis [4]) was “inactive”. The Activity (Bacillus subtilis [5]) was “inactive”, the Activity (Bacillus subtilis [6]) was “inactive” and the MIC (Klebsiella pneumoniae) was greater than 64 µg/mL. It also gave an MIC (Escherichia coli [9]) greater than 64 µg/mL, an MIC (Escherichia coli [10]) greater than 64 µg/mL and an MIC (Bacillus subtilis [11]) of 4 µg/mL (≈ 7.43 µM). The MIC (Enterococcus faecium) was 32 µg/mL (≈ 59.4 µM), the MIC (Enterococcus faecalis) was 16 µg/mL (≈ 29.7 µM) and the MIC (Streptococcus agalactiae) was greater than 64 µg/mL. For the same compound, the MIC (Streptococcus pneumoniae) was 4 µg/mL (≈ 7.43 µM), the MIC (Staphylococcus aureus [13]) was 4 µg/mL (≈ 7.43 µM) and the MIC (Staphylococcus aureus [22]) was 2 µg/mL (≈ 3.71 µM). The MIC (Staphylococcus aureus [14]) was 4 µg/mL (≈ 7.43 µM), the “growth inhibition (GI)” value (THP-1 [23]) was “Non-toxic” and the “growth inhibition (GI)” value (BALB/3T3 [24]) was “Non-toxic”. For the same compound, the MIC (Pseudomonas aeruginosa) was greater than 64 µg/mL, the MIC (Streptococcus pyogenes) was greater than 64 µg/mL and the MIC (Staphylococcus aureus [17]) was 2 µg/mL (≈ 3.71 µM).
